Source: the EternaBench riboswitch data

Test system: MS2 coat protein
Experiment: apparent Kd, MS2 coat protein; higher = weaker binding; RNA-MaP array; FMN 200 µM where present
How it was run: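 Stalled E. coli RNA polymerase transcribed each design on Illumina sequencing-chip clusters. The clusters were titrated with SNAP-549-labelled MS2 coat protein, starting at 0.7 or 1.5 nM and doubling up to 3 µM, first without ligand and then with constant ligand, in 100 mM Tris-HCl pH 7.5, 80 mM KCl, 4 mM MgCl2, BSA, DTT, yeast tRNA and Tween-20. Green signal was normalised to red-channel RNA signal and to the control-cluster median Fmax. The apparent Kd is the median of filtered binding-curve fits made for each cluster.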

[1] = designed as: OFF switch for flavin mononucleotide, no ligand
[2] = ligand present: flavin mononucleotide, designed as: OFF switch for flavin mononucleotide
[3] = designed as: ON switch for flavin mononucleotide, no ligand
[4] = ligand present: flavin mononucleotide, designed as: ON switch for flavin mononucleotide

Sequence	apparent Kd [1]	apparent Kd [2]	apparent Kd [3]	apparent Kd [4]
AUACUCGUUGUGAGGAUAUCGUUUUCUUUACGGAUCGAGAAGGCACAUGAGGAUCACCCAUGUUUGACGUGAAU	33.7 nM	162 nM	–	–
UGUCGGAGCAGAGGAUAUUACAUGAGGAUCACCCAUGUAUGAACCAAUAGCUCGAAACAGCAAUGUAAGAAGGCUGCUCCGACA	6.38 nM	69.9 nM	–	–
CCUCAUUGGCAGGAUAUCAGCACUAACGUGGUAUGAGAAGGGUCGACAUGAGGAUCACCCAUGUCAAUUGUCUG	31.2 nM	122 nM	–	–
GGAUGACAAAGUCAUCCAAUUCGAACAUGAGGAUCACCCAUGUAGGAUAUGCUACUCAAAGAGUAGCAGAAGGACAUGUGCUUU	37.7 nM	167 nM	–	–
AGCGGAUUGUAGAAGGGUGACAUGAGGAUCACCCAUGUUCAAAUGCGAUUUACGGUAAUUGAUCCACAGGAUAUACUGUCCGAG	–	–	942 nM	266 nM
AAGACUAGAGGAUAUACAUGAGGAUCACCCAUGUAACUGUCAGGUGACUGACGGAGAUGUAGAAGGCUAGUCAA	19.6 nM	43.2 nM	–	–
GGUCCACAUGAGGAUCACCCAUGUUAGGAUAUCUCGCCCGAGUCGUUAUGGGCCAGGCAGAGAAGGAAUGUGAA	20.4 nM	18.8 nM	–	–
GCGUAACAUGAGGAUCACCCAUGUGCCCGAGAAUUCGGGCCGAGAAGGGUGACCGGACGUAUGGCACAGGAUAUCGACGUUGUG	–	–	25.2 nM	12.1 nM
GUCACCUCGUGAGGAUAUACAACACUGCUUCGGCAGUGUAUUAAGAUCACAUGAGGAUCACCCAUGUAGAAGGCACGAGCUGAU	17.2 nM	221 nM	–	–
GUGCUUGUCGGAGGAUAUGGUUACAUGAGGAUCACCCAUGUUAUGCUUGGUUACUUGUUUAGUUUCCAGAAGGUCGAUUAGUUG	61 nM	145 nM	–	–
CGCACUGAUAGAGGAUAUGUUUUACAUGAGGAUCACCCAUGUGUACAAGGAUCAAUAUAUUAGUAACAGAAGGCUAUUAGUGCG	24.7 nM	21.5 nM	–	–
AAACAGGGAGGAUAUACAUAGAUCCUCUAACCUAAUUGGUCACAUGAGGAUCACCCAUGUAGAAGGCCCUUAGG	–	11.3 nM	–	–
CGGAUGUCAGGAUAUCGUGCAUACAACGAAAGUUCUAUGUGCGAGAAGGGACAUGAGGAUCACCCAUGUUACGG	252 nM	588 nM	–	–
AGUAACAGAGGAUAUACUAUUUUAUGUGUUUGUUAUUUUGAACAUGAGGAUCACCCAUGUAGAAGGCUGAAUAA	25 nM	26 nM	–	–
AAAACAUGAGGAUCACCCAUGUAAAGAUCGGUUAAUAGAGGUGAGGAUAUACGAACUUAAAGGUGGUAGAAGGCACUGGGUACA	–	–	71.6 nM	53.3 nM
CCGCAUAAGCAGGAUAUCGUAUCGGAAACGAUACGAGAAGGGUUAACAUGAGGAUCACCCAUGUUCCUUAACGG	17.9 nM	18.2 nM	–	–
UGUUUGCGGCAGGAUAUCCAUCCGCGGUGUGGUGGAGAAGGGCUGACAUGAGGAUCACCCAUGUGCGUCCUGUU	23.6 nM	27.9 nM	–	–
CAUCAAAGAAUACCAGGGCAUUAAUGAGAAGGCCAACCACAUGAGGAUCACCCAUGUACGGGAGUGGAGGAUAUCAGUGGGCCG	–	–	52.5 nM	6.43 nM
UGCUGUGUCAGAGGAUAUCUACUAAUAAUCCAUUGCAAAUAGCGAUGGACAUGAGGAUCACCCAUGUAGAAGGCUGUCACAGCA	110 nM	120 nM	–	–

Sequence	apparent Kd [1]	apparent Kd [2]	apparent Kd [3]	apparent Kd [4]
UAUGGUAAAGUCAGGAUAUACGUACGUCGUUCUAGGUAGAAGGGACAUGAGGAUCACCCAUGUAUGGUAGUGUU	90 nM	88.9 nM	–	–
GCUUGUGAAGGAUAUACUGGCGACAUGCGCUCGACACGCGCACAUGAGGAUCACCCAUGUAGAAGGUCAAACAU	20.9 nM	21.3 nM	–	–
GGUUAGAAAGGAUAUACAUGUCGUGAGACAUCUUGCACCUAACAUGAGGAUCACCCAUGUAGAAGGUUCAAGCC	17.4 nM	30.5 nM	–	–
UUAUUAGCAGGAUAUAUCCGGGAUAACAUGAGGAUCACCCAUGUGACCGCUUGAUAUCCUAUAGAAGGGCUUUAUU	19.9 nM	31.4 nM	–	–
UUUUAAUAAUAGAAGGAGCACUACAUGAGGAUCACCCAUGUGUUAGUAGUUAGGAUAUAUAAUAACAUGAGGAUCACCCAUGUA	–	–	83.6 nM	40.7 nM
AGUCGGCGAGGAUAUACAUGAGGAUCACCCAUGUGAGAGAUAAAAGUGAGUUAGACAAGUAGAAGGCGCUGACA	59.7 nM	469 nM	–	–
GGUGUCAUCGAGAAGGCCUCAACAUGAGGAUCACCCAUGUUGUAAUAUGGGAGGAUAUCGAUGAUACAGCUACGUUUCGUAGCU	–	–	20.2 nM	5.86 nM
GCCGAAAGUGUGAGGAUAUACCUAUGGAUACAUAGGUAGAAGGCACAUGAGGAUCACCCAUGUUCCUAAACGGC	80.2 nM	421 nM	–	–
CUCUUGGCAGGAUAUGCUCUUUUAGACAUGAGGAUCACCCAUGUGCUCAUUCCUUCUUUUGCAGAAGGGCCUUAAC	73 nM	54.7 nM	–	–
CGUGAACAUGAGGAUCACCCAUGUGAAAAACAUAGAGGAUAUGUCACGUGAGUGUAAAAGACAGAAGGCUAUCGUG	–	–	85.4 nM	43 nM
AAGAAGUGAGGAUAUCGAAGACUGUCGAAAAGACAGUCGAACGAGAAGGCACAUGAGGAUCACCCAUGUAAGAA	24.1 nM	34.5 nM	–	–
UCGAGUCAUGAGAAGGGUUGAUGUUACAUGAGGAUCACCCAUGUCAUGGGCAGGAUAUCAUUGACACGACUGUACCUCUCUUAC	–	–	254 nM	112 nM
GGAGCUCACAUUAACAUGAGGAUCACCCAUGUCUCUUGACAUGAGGAUAUGGAUCCUAAUUGGAUCCAGAAGGCAUGGAGCUCC	–	–	1650 nM	108 nM
GGAUGACAAAGUCAUCCCUGACGAACAUGAGGAUCACCCAUGUAGGAUAUGCUACUCAAAGAGUAGCAGAAGGACAUGUGUCUU	31.2 nM	150 nM	–	–
CUUAGACAUGAGGAUCACCCAUGUGAGGAUAUGAUGCAGCAGUGGUCUACGCUGUGCAUCAGAAGGCACAUGUG	80.7 nM	14.2 nM	–	–
CUUCUGUCAGGAUAUGCGAAUCACCACUGGGUCAGCGGUGAGCAGAAGGGACAUGAGGAUCACCCAUGUAAAGU	40.5 nM	171 nM	–	–
AAGCUGGUAGGAUAUGCUAGGGCGAUUAAUACGCCGAUAGUACAUGAGGAUCACCCAUGUAGAAGGGCCAGAAA	23.6 nM	17.8 nM	–	–
UGUUGUAUUACAGGAUAUCUAGUAUUUUGAUUUAGAGAAGGGUAUUCACAUGAGGAUCACCCAUGUAUAUACGAGGAAGUUGUG	–	–	52.4 nM	57.4 nM
GUAGCAACAUGAGGAUCACCCAUGUAGGAUAUCGCUAUUGUAAUCAUGAAACAUGAUUACAAUAGCGAGAAGGACAUAUGCUAC	6.93 nM	10.2 nM	–	–

Sequence	apparent Kd [1]	apparent Kd [2]	apparent Kd [3]	apparent Kd [4]
CGUGUCAUCGAGAAGGCCUCAACAUGAGGAUCACCCAUGUUGUAAUAUGGGAGGAUAUCGAUGAUACAGCUACGUUUCGUAGCA	–	–	21.1 nM	6.03 nM
UUUAUGUGAGGAUAUCAGUAGUAAAAAAAUAAAAUUACUACUGAGAAGGCACAUGAGGAUCACCCAUGUACUUC	40.2 nM	30.5 nM	–	–
UUAAAACAUGAGGAUCACCCAUGUGAGGAUAUGAGCCGACUGUCCUGUCGGCAUGUAGUCAGAAGGUGCAGGGU	62.2 nM	109 nM	–	–
AGGAGAAAUGUAGGAUAUGGGCGUAUAUAUGGGCAAAGCGCAUAUAUACGCCCAGAAGGACAUGAGGAUCACCCAUGUUUCCCU	12.7 nM	12.9 nM	–	–
UCGUGGUUAGGAUAUACAUGAGGAUCACCCAUGUGUGGCAGGGAGCGCCGACGGGCUUGUAGAAGGGAUGCGCA	40.4 nM	39.6 nM	–	–
GUCAGCUCGUGAGGAUAUACAACACUGCUGCGGCAGUGUAUUAAGAUCACAUGAGGAUCACCCAUGUAGAAGGCACGAGCUGAU	13.7 nM	262 nM	–	–
ACUGACAUGAGGAUCACCCAUGUCUUGAAUAGGUCAAAUUCACAGGAUAUGCACUUGGACAGGGUGCAGAAGGGUGAUGCAAUG	–	–	57 nM	12.2 nM
GUACUGAAGCUUUGCUUUAGUCGUACAUGAGGAUCACCCAUGUAGGAUAUGGUAAGCUUUGCUUACUAGAAGGAUAGAGUGAUC	119 nM	50.2 nM	–	–
UGUCGAAGCAGAGGAUAUUACAUGAGGAUCACCCAUGUAUGAACCAAUAGCUGGAAACAGCAAUGUAAGAAGGCUGCUCCGACA	11.8 nM	138 nM	–	–
GCCGGUUACACAGGAUAUCCCAUGUCGACGGCGACAUGAGGAUCACCCAUGUCCUGGACGGGUUAGGAGAAGGGUGUAAAAUGC	–	–	110 nM	51.8 nM
GGAUGACAAAGUCAUCCAAUACGAACAUGAGGAUCACCCAUGUAGGAUAUGCAACACAAAGUGUUGCAGAAGGACAUGUGUCUU	30.4 nM	136 nM	–	–
AAAUAACCUAGCAAAAUUUCCUCACAUGAGGAUCACCCAUGUAGAAGGCUGUCCUAAAAUAGGACAGAGGAUAUACGUGCUAGG	6.82 nM	107 nM	–	–
GUACUGAAGCUUUGCUUUAGUCGUACAUGAGGAUCACCCAUGUAGGAUAUGGUAGGCUUUGCCUACUAGAAGGAUAGAGUGAUC	89.2 nM	33.9 nM	–	–
GCCAUCGCAUGAGGAUAUGGCACCGUUUCGGUGCCAGAAGGCAUGUCAUAAGACAUGAGGAUCACCCAUGUGGUUAAGAUGGCA	–	–	865 nM	50.9 nM
UGCGUUAAGCCCUUAAGUCGUCAACAUGAGGAUCACCCAUGUAGAAGGCAGCGGACGCGGCCGGCUGAGGAUAUACAUGUAGGU	13.3 nM	16.8 nM	–	–
UAAAUACAUGAGGAUCACCCAUGUCAAAAGACAUGAGGAUAUGUACAGACUUCGGUCUGUACAGAAGGCAUGAAAA	–	–	680 nM	55.4 nM
UUAUACGUUGAGGAUAUGCGAAUAAGUAUAGUUGCAGAAGGCGAUACAUGAGGAUCACCCAUGUUCAUGGACAU	126 nM	180 nM	–	–
GAUAGGACAGAGAAGGACAUGGCUAGAGAUACUAGCAUAUGAACCUUCACAUGAGGAUCACCCAUGUAGGAUAUCUGUCCUAUC	3.8 nM	4.86 nM	–	–
